In the library only some 2.3% were active in any assay of this set; here they are far more common.
TRPC4 agonist – activators of mouse TRPC4 channel, primary screen, Fluo4 calcium, HEK293 TRPC4beta/mu-opioid cells; Fluo4 calcium fluorescence; active compounds read high; AID 2237, 2010; actives 0.49% (n = 310,000); Short transient receptor potential channel 4 (Mus musculus), Q9QUQ5; B-score at 10 µM;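 active means B-score above 5 SD of library B-scores, and initial fluorescence ratio not above library mean plus 5 SD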;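 further: positive B-score marks a calcium rise read as TRPC4 activation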
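Assay system: HEK293 stable line with TRPC4beta plus mu-opioid receptor. Times: dye 45 min RT, read 110 s. Measured by: kinetic Fluo4 calcium fluorescence. Measure: B score of integrated ratio. Controls: assay buffer as low control, maximal DAMGO as high control.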
TRPC4 inh – inhibitors of mouse TRPC4 channel, primary screen, Fluo4 calcium, HEK293 TRPC4beta/mu-opioid cells; B-score at 10 µM; actives 0.39% (n = 300,000); DAMGO-evoked Fluo4 calcium flux; active compounds read low; Short transient receptor potential channel 4 (Mus musculus), Q9QUQ5; AID 2247, 2010;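 active means B-score over 3 SD under the library average, no early fluorescence shift, positive overall ratio signal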
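Signal: kinetic Fluo4 fluorescence imaging of calcium influx. Material: stable TRPC4beta/mu-opioid receptor HEK293 cells. Probe or stimulus: DAMGO in two steps, submaximal then maximal.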
TRPC6 activator – mouse TRPC6 channel activators, primary screen, cell-based, HEK293, membrane potential dye; Short transient receptor potential channel 6 (Mus musculus), Q61143; HEK293-TRPC6 membrane potential dye fluorescence; active compounds read high; B-score at 10 µM; actives 0.13% (n = 310,000);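 active means B-score of the integrated fluorescence ratio above library mean plus 3 SD, and starting fluorescence ratio within library mean plus 5 SD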;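 further: higher score means more depolarization so channel activation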
Target sequence (Q61143 whole entry, looked up): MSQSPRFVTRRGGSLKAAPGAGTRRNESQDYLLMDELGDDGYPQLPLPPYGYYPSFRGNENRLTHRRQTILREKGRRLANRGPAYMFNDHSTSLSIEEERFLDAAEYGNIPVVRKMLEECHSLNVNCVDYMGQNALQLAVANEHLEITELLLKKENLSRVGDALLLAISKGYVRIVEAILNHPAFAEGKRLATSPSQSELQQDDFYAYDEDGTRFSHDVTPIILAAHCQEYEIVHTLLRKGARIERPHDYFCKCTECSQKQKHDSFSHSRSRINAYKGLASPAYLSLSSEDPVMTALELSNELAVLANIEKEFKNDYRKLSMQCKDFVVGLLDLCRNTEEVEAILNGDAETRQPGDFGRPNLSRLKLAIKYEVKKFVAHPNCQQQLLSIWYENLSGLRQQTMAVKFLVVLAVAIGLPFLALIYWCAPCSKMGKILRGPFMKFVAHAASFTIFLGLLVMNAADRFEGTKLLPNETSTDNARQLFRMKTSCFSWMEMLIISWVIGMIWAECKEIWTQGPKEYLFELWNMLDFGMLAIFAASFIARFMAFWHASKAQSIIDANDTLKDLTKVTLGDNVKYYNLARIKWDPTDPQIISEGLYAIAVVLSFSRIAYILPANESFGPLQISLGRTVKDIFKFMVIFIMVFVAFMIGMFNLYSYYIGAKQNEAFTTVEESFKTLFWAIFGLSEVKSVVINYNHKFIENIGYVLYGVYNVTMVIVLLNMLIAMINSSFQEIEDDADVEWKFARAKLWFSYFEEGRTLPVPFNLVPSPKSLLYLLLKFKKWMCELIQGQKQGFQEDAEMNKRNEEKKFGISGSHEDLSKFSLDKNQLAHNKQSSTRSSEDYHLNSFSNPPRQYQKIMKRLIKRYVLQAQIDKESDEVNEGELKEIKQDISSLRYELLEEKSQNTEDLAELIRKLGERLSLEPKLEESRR
TRPC4 PAM – positive allosteric modulators of TRPC4, primary screen, cell-based, mouse TRPC4beta, HEK293 mu-opioid, Fluo-4 calcium | Short transient receptor potential channel 4 (Mus musculus), Q9QUQ5 | DAMGO EC20, Fluo-4 Ca2+ flux; active compounds read high | B-score at 10 µM | actives 0.42% (n = 310,000) | AID 2227, 2009;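 active means B-score of calcium response area above 5 SD of library B-scores, with initial fluorescence ratio within 5 SD of library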;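 further: B-score of integrated fluorescence ratio over time as area under calcium response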
TRPC6 inhibitor – mouse TRPC6 channel inhibitors, primary screen, cell-based, HEK293, membrane potential dye. Short transient receptor potential channel 6 (Mus musculus), Q61143. ACh-evoked depolarization; active compounds read low. B-score at 10 µM. actives 1.1% (n = 310,000);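 active means B-score under library mean minus 3 SD, initial fluorescence not abnormally high, positive integrated signal ratio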;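 further: B-score derived from integrated fluorescence ratio over the kinetic read; more negative B-score means stronger inhibition of depolarization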
TRPC4 sel inh 2 – second check of whether TRPC6 inhibitors also affect mouse TRPC4; shares compounds with TRPC6 inhibitor; HEK293 TRPC4/MOR, membrane potential dye fluorescence; channel activated by saturating DAMGO dose; inhibition, % at 10 µM; actives 42% (n = 920); AID 2776;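 active means compounds whose fluorescence signal differed from control wells by over 3 SD, either direction, in both duplicate plates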
TRPC4 spec – mouse TRPC4 modulation by TRPC6 hits, confirmation, selectivity assay for TRPC6 inhibitor project, cell-based, HEK293 TRPC4/mu-opioid, membrane potential dye; shares compounds with TRPC6 inhibitor; actives 61% (n = 920); activity change, negative = inhibition, % at 10 µM; membrane potential fluorescence;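 active means rise or fall in signal beyond 3 SD of buffer-only wells in both replicate plates, either sign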;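 further: integrated kinetic ratio of fluorescence range over baseline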
HEK293 MPD ctr 2-1 – nonspecific membrane potential effects, parental HEK293, confirmation, counter-screen for TRPC6 inhibitor project, cell-based, second counter screen; shares compounds with TRPC6 inhibitor; parental HEK293 membrane potential dye fluorescence; maximal acetylcholine challenge after compound addition; signal change vs control, % at 10 µM; actives 31% (n = 920);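 active means membrane potential signal moving either way by over 3 SD of the maximum-effect control, in both duplicate plates, meaning non-specific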
HEK293 MPD ctr-1 – membrane potential modulation in parental HEK293, confirmation, counter-screen for TRPC6 inhibitor project, cell-based. shares compounds with TRPC6 inhibitor. parental HEK293 membrane potential dye fluorescence. membrane potential signal change, % at 10 µM. actives 60% (n = 920);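 active means membrane potential signal shifting up or down by more than 3 SD of buffer-only wells, on both duplicate plates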
HEK293 MPD ctr-2 – parental HEK293 membrane potential modulation, confirmation, counter-screen for TRPC6 modulator project, cell-based. membrane potential signal change, % at 10 µM. shares compounds with TRPC6 inhibitor. actives 51% (n = 2,400). membrane potential dye fluorescence. AID 488924, 2010;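 active means membrane potential signal moves up or down beyond 5 SD from buffer-only wells, on both duplicate plates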
HEK293 MPD ctr 2-2 – second counter-screen for TRPC6 modulators: effect in parental HEK293 cells. shares compounds with TRPC6 inhibitor. membrane potential dye fluorescence; after compound, maximal acetylcholine stimulation. inhibition, % at 10 µM. actives 14% (n = 2,400);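 active means membrane potential signal drops by more than 5 SD from the mean control signal, in both duplicate plates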;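 further: plate controls were acetylcholine ECmax control wells for no effect and buffer only wells for full effect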
TRPC4/MOR mod – TRPC4 modulation by TRPC6 hit compounds, confirmation, selectivity assay for TRPC6 modulator project, cell-based, HEK293 TRPC4/mu-opioid, membrane potential dye, mouse. shares compounds with TRPC6 inhibitor. membrane potential fluorescence. percent change from control (negative = decrease, positive = increase), % at 10 µM. actives 69% (n = 2,400);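 active means membrane potential signal moved up or down beyond 5 SD of buffer control wells, in both duplicate plates, actives on both sides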;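 further: plate controls were assay buffer wells for no effect and DAMGO maximal-effect wells for full effect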
TRPC4 ctr inh 2 – second selectivity test of TRPC6 modulators against mouse TRPC4; actives 55% (n = 2,400); inhibition, % at 10 µM; shares compounds with TRPC6 inhibitor; HEK293 TRPC4/mu-opioid, membrane potential dye fluorescence; stimulated with maximal-effect DAMGO;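 active means drop in membrane potential signal beyond 5 SD of the control wells in both duplicate plates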;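 further: TRPC4 counter screen for TRPC6 hits run under conditions tuned for TRPC6 not TRPC4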
TRPC6 block conf – mouse TRPC6 channel inhibitors, confirmation, HEK293 cells, membrane potential dye, duplicate | AID 488960, 2010 | shares compounds with TRPC6 inhibitor | actives 43% (n = 3,300) | inhibition, % at 10 µM | ACh-evoked depolarization;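 active means fluorescence ratio falls more than 5 SD below the full-stimulation control mean, in both duplicate runs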;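 further: integrated fluorescence ratio of peak minus minimum over baseline after agonist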
TRPC6 act confirm – mouse TRPC6 channel activators, confirmation, HEK293 cells, membrane potential dye, duplicate; AID 488961, 2010; actives 11% (n = 2,800); shares compounds with TRPC6 inhibitor; HEK293-TRPC6 membrane potential dye fluorescence, FDSS; activation, % at 10 µM;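 active means ratio signal rise beyond 5 SD above unstimulated control wells' mean, seen in both duplicate runs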;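 further: plate controls were buffer EC0 wells for no effect and acetylcholine ECmax response for full effect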
The depositor's hits bear a star; i = inactive; . = no result shown; + = active, no number.

SMILES | TRPC4 agonist | TRPC4 inh | TRPC6 activator | TRPC4 PAM | TRPC6 inhibitor | HEK293 MPD ctr-2 | HEK293 MPD ctr 2-2 | TRPC4/MOR mod | TRPC4 ctr inh 2 | TRPC6 block conf | TRPC6 act confirm | others
C[n+]1ccccc1COc1ccc(C(C)(C)C)cc1 | i | i | i | i | -5.1* | i | i | i | i | i | i
CCOC(=O)CC1(NC(=O)c2cc(COc3cccc(OC)c3)on2)CCCCC1 | i | i | i | i | i | . | . | . | . | . | .
Cc1cccc(OCC(=O)Nc2ccccc2N2CCN(C)CC2)c1 | i | i | i | i | i | . | . | . | . | . | .
C=CCNC(=O)CN1C(=O)C2C3c4ccccc4C(c4ccccc43)C2C1=O (centres undefined) | i | i | i | i | i | . | . | . | . | . | .
Nc1c(C(=O)c2ccccc2)sc2nsc(SCCN3CCCC3)c12 | 86* | i | 65.2* | i | i | + | i | 272.5%* | 35.5%* | i | 513.0%*
C(#Cc1ccccc1)C[N+]1(CC#Cc2cccc3ccccc23)CCOCC1 | i | i | i | i | -5* | -78.5%* | i | -16.5%* | i | i | i
Cc1cc(C)c2nc(N3CCC(C(=O)NCCCN4CCCCC4)CC3)sc2c1 | i | i | i | i | -8.8* | . | . | . | . | 51.6%* | i | TRPC4 sel inh 2=74.5%*;TRPC4 spec=2.6%*;HEK293 MPD ctr 2-1=i;HEK293 MPD ctr-1=2.9%*
CCOC(=O)c1cnc2ccc(Br)cc2c1NCCO | i | i | i | i | i | . | . | . | . | . | .
O=C1/C(=C\c2cc([N+](=O)[O-])ccc2O)SC(=S)N1Cc1ccc(Cl)cc1 | 137* | i | 50.7* | 21* | i | + | i | 283.5%* | i | i | 177.5%*
O=C(O)c1cc(N=Cc2c(O)c3ccccc3oc2=O)ccc1O | i | i | i | i | i | . | . | . | . | . | .
CN(C)CCNc1nc(-c2ccco2)c2c(c1C#N)CC(C)(C)OC2 | i | i | i | i | -9.7* | -396.0%* | 77.5%* | -65.0%* | 75.5%* | 77.0%* | i
CC(NC(=S)N1CCN(c2ccccc2)CC1)c1ccccc1 (centres undefined) | i | i | i | i | i | . | . | . | . | . | .
Cc1nc2cc(NC(=O)N3CC4(C)CC3CC(C)(C)C4)ccc2n1C (centres undefined) | i | i | i | i | -6.14* | i | i | i | i | i | i
N#C/C(=C\c1ccc(N2CCOCC2)o1)c1ccccc1 | i | i | 18.1* | i | i | 448.0%* | i | 89.0%* | i | i | 166.0%*
COc1cccc(-c2nc(CS(=O)(=O)CC(=O)N3CCCCC3)c(C)o2)c1 | i | i | i | i | i | . | . | . | . | . | .
Cc1ccc(C(=O)NCCCNCCCNC(=O)c2ccc(C)nc2)cn1 | i | i | i | i | i | . | . | . | . | . | .
COc1ccccc1CNCc1ccc(OC)c2ccccc12 | i | -7* | i | i | -6.15* | 265.0%* | i | 64.0%* | 70.0%* | 52.0%* | .
CCC(C)c1c(O)nc(SCC(=O)N2CCCCCC2)[nH]c1=O (centres undefined) | i | i | i | i | i | . | . | . | . | . | .
Cc1ccccc1Nc1c(-c2cccnc2)nc2ccc(Br)cn12 | i | i | i | i | i | . | . | . | . | . | .
Cc1cccn2cc(-c3ccc4c(c3)NC(=O)CO4)nc12 | i | i | i | i | -5.93* | -84.5%* | i | -16.0%* | i | i | i
O=C(NC1CCCCC1)C(c1ccc(F)cc1)N(Cc1ccco1)C(=O)Cn1nnc2ccccc21 (centres undefined) | i | i | i | i | i | . | . | . | . | . | .
CC(C)c1ccc(NC(=O)c2cc([N+](=O)[O-])ccc2N2CCOCC2)cc1 | i | i | i | i | i | . | . | . | . | . | .
COC(=O)[C@@H](NCc1cccc(CN([C@H](C(=O)OC)C(C)C)S(C)(=O)=O)c1)C(C)C | i | i | i | i | i | . | . | . | . | . | .
Clc1ccc(SCc2cn3ccccc3n2)cc1 | i | i | i | i | i | . | . | . | . | . | .

Compound activity (PubChem BioAssay)
